Experimental data pooled from the literature.
Protocols differ between the studies behind these lines.
Target: Serine/threonine-protein kinase DCLK2 (DCLK2, Homo sapiens, UniProt Q8N568)
Residues used in one study (Q8N568 1-766): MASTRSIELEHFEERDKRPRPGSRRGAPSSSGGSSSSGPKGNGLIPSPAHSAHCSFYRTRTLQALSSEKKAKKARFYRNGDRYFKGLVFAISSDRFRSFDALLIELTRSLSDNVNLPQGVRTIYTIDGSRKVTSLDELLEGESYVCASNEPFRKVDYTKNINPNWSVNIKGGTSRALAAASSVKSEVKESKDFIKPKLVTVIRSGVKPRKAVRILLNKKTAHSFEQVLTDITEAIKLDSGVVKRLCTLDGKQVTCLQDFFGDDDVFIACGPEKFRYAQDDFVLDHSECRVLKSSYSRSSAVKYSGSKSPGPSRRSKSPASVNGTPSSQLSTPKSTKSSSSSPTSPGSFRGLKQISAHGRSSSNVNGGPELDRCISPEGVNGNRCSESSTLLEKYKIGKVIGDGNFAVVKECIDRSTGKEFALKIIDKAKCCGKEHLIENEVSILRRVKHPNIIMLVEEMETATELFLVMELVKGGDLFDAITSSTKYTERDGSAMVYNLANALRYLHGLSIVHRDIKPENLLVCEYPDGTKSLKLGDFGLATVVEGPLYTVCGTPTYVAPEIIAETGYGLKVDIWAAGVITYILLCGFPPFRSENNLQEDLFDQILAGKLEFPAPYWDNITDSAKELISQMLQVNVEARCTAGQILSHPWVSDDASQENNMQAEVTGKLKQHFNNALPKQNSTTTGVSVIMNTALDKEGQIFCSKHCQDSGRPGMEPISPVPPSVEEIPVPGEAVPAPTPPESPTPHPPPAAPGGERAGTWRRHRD

Cc1sc(C(=O)NC2COC2)cc1-n1cc(NC(=O)Nc2c(F)cccc2Cl)cn1  remaining activity (enzyme activity; inhibitor; 10 µM): 107%
CCN(CC)CCNC(=O)c1c(C)[nH]c(/C=C2\C(=O)Nc3ccc(F)cc32)c1C  inhibition (enzyme activity; inhibitor; 10 µM): 69%
CCCOc1ccc([C@H]2[C@H](C(=O)O)[C@@H](c3ccc4c(c3)OCO4)CN2CC(=O)Nc2c(CC)cccc2CC)cc1  remaining binding (cell-free assay; competition with immobilised ligand; 1 µM): 77%
CNc1cccc2cc(C(=O)Nc3ccc(C(=O)O)cc3)c(=O)[nH]c12  inhibition (enzyme activity; inhibitor; 10 µM): -1.4%
Cc1cnc(NC2CCOCC2)nc1-n1cnc(C(=O)NC(CN)c2cc(F)cc(Cl)c2)c1 (centres unmarked)  remaining activity (enzyme activity; inhibitor; radiometric; 1 µM): 83%
CC(C)(C)c1nc(-c2cccc(NS(=O)(=O)c3c(F)cccc3F)c2F)c(-c2ccnc(N)n2)s1  remaining activity (enzyme activity; inhibitor; radiometric; 1 µM): 77%
O=C(Nc1cnn(-c2csc(C(=O)NC3COC3)c2)c1)Nc1c(F)cccc1Cl  remaining activity (enzyme activity; inhibitor; 5 µM): 94.3%
Cn1cncc1C1=CN(c2ncnc3[nH]cnc23)CCS1  inhibition (enzyme activity; inhibitor; radiometric; 50 nM): 12.8%
COc1cc(Cl)c(C(=O)N[C@@H](CN[C@H]2CC[C@@H](N)CC2)Cc2ccc(C#N)cc2)cc1-c1ccc(CN[C@H](C)c2ccc(C)cc2)o1  remaining activity (enzyme activity; inhibitor; 1 µM): 96%
O=C1NC(=O)c2cc(Nc3ccc(F)cc3)c(Nc3ccc(F)cc3)cc21  remaining signal (cell-free assay; 0.5 µM): 100%
CCS(=O)(=O)c1cc2cc(C[C@@](O)(CC(C)(C)c3ccc(F)cc3C(N)=O)C(F)(F)F)[nH]c2cn1  remaining binding (cell-free assay; competition with immobilised ligand; 1 µM): 100%
O=C1Nc2ccc(Cl)cc2C1=Cc1cc(Cl)c(O)c(Cl)c1  remaining signal (cell-free assay; 0.5 µM): 98%
Cc1ccc(Nc2nccc(N(C)c3ccc4c(C)n(C)nc4c3)n2)cc1S(N)(=O)=O  inhibition (enzyme activity; inhibitor; 10 µM): -19%
COc1cc2ncnc(Nc3ccc(Oc4ccccc4)cc3C)c2cc1OC  inhibition (enzyme activity; inhibitor; 1 µM): 1%
Nc1cnc(N2CCc3cc(S(=O)(=O)Nc4c(F)cc(Cl)cc4F)cc(N4CCCC4=O)c32)nc1  remaining binding (cell-free assay; competition with immobilised ligand; 1 µM): 100%
C[S+]([O-])c1ccc(-c2nc(-c3ccncc3)c(-c3ccc(F)cc3)[nH]2)cc1 (centres unmarked)  remaining signal (cell-free assay; 0.5 µM): 99.8%
Cc1cc(NC(=O)c2cccc3cc(-c4cccc5[nH]nc(N)c45)ccc23)ccc1F  activity vs control (enzyme activity; inhibitor; 0.1 µM): 109%
CNC(=O)Nc1ccc2c(c1)[C@@]1(CC2)OC(=O)N(CC(=O)N(Cc2ccc(F)cc2)[C@@H](C)C(F)(F)F)C1=O  remaining binding (cell-free assay; competition with immobilised ligand; 1 µM): 89%
CN1CC(Oc2cnc(C#N)cc2-c2ccn3nc(NC(=O)C4CC4)cc3c2)C1  inhibition (enzyme activity; inhibitor; 1 µM): -1%
Cc1c(NC(=O)c2cc(C(N)=O)nc3cc(F)ccc23)c(C(F)(F)F)nn1Cc1ccc(C(C)(C)C)cc1  remaining binding (cell-free assay; competition with immobilised ligand; 1 µM): 83%
Nc1ncnc2occ(-c3ccc(NC(=O)Nc4cc(C(F)(F)F)ccc4F)cc3)c12  remaining signal (cell-free assay; inhibitor; 20 µM): 100%
N#CCCc1ccc2c(c1)-c1[nH]c3ccc([N+](=O)[O-])cc3c1CC(=O)N2  remaining signal (cell-free assay; 0.5 µM): 104%
N#Cc1ccc(Nc2ccc3[nH]c(=O)[nH]c3c2)c(Cl)c1  remaining binding (cell-free assay; competition with immobilised ligand; 1 µM): 100%
